Measurements reported in ChEMBL document CHEMBL1275567, “In vitro activity of TR-700, the antibacterial moiety of the prodrug TR-701, against linezolid-resistant strains” (2008).
Converted amounts (≈) assume the structure as drawn.

Assays:
Type in all cases: functional
Staphylococcus aureus [1] = test: Antimicrobial activity against linezolid-resistant methicillin-resistant Staphylococcus aureus NRS119 harboring G2576U mutation in peptidyl transferase centre by broth microdilution method
Procedure, shortened: (§1)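 MIC by CLSI broth microdilution for aerobically growing bacteria, in Mueller-Hinton II broth. Test organisms were recent clinical isolates from diverse geographic centers plus laboratory-derived oxazolidinone-resistant mutants. QC strains S. aureus ATCC 29213 and E. faecalis ATCC 29212 were included in each assay set to confirm proper assay performance.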

Enterococcus faecium [2] = test: Antimicrobial activity against linezolid-resistant Enterococcus faecium 854 harboring G2576U mutation in peptidyl transferase centre by broth microdilution method; procedure, shortened: as §1
Staphylococcus aureus [3] = test: Antimicrobial activity against linezolid-resistant methicillin-resistant Staphylococcus aureus NRS271 harboring G2576U mutation in peptidyl transferase centre by broth microdilution method; procedure, shortened: as §1
Staphylococcus aureus [4] = test: Antimicrobial activity against Staphylococcus aureus 1651 harboring G2576U mutation in peptidyl transferase centre by broth microdilution method; procedure, shortened: as §1
Staphylococcus aureus [5] = test: Antimicrobial activity against linezolid-resistant Staphylococcus aureus 1652 harboring U2500A mutation in peptidyl transferase centre by broth microdilution method; procedure, shortened: as §1
Enterococcus faecalis [6] = test: Antimicrobial activity against linezolid-resistant Enterococcus faecalis by broth microdilution method; procedure, shortened: as §1
Staphylococcus aureus [7] = test: Antimicrobial activity against linezolid-resistant Staphylococcus aureus 131-6952X harboring plasmid borne cfr gene by broth microdilution method; procedure, shortened: as §1
Staphylococcus aureus [8] = test: Antimicrobial activity against linezolid-resistant methicillin-resistant Staphylococcus aureus NRS120 harboring G2576U mutation in peptidyl transferase centre by broth microdilution method
Staphylococcus aureus [9] = test: Antimicrobial activity against linezolid-resistant Staphylococcus aureus 425 harboring G2447U in peptidyl transferase centre by broth microdilution method; procedure, shortened: as §1
Mammaliicoccus sciuri = test: Antimicrobial activity against linezolid-resistant Staphylococcus sciuri by broth microdilution method; procedure, shortened: as §1
Staphylococcus aureus [10] = test: Antimicrobial activity against linezolid-resistant Staphylococcus aureus 480 harboring G2447U in peptidyl transferase centre by broth microdilution method; procedure, shortened: as §1
Staphylococcus aureus [11] = test: Antimicrobial activity against linezolid-resistant Staphylococcus aureus by broth microdilution method; procedure, shortened: as §1
Staphylococcus aureus [12] = test: Antimicrobial activity against linezolid-resistant methicillin-resistant Staphylococcus aureus NRS127 by broth microdilution method; procedure, shortened: as §1
[13] = system: Staphylococcus epidermidis; test: Antimicrobial activity against linezolid-resistant Staphylococcus epidermidis by broth microdilution method; procedure, shortened: as §1
Staphylococcus aureus [14] = test: Antimicrobial activity against linezolid-resistant methicillin-resistant Staphylococcus aureus NRS121 harboring G2576U mutation in peptidyl transferase centre by broth microdilution method; procedure, shortened: as §1
Staphylococcus aureus [15] = test: Antimicrobial activity against linezolid-resistant Staphylococcus aureus 004-737X harboring plasmid borne cfr gene by broth microdilution method; procedure, shortened: as §1
Enterococcus faecium [16] = test: Antimicrobial activity against linezolid-resistant Enterococcus faecium by broth microdilution method; procedure, shortened: as §1
Enterococcus faecalis [17] = test: Antimicrobial activity against linezolid-resistant Enterococcus faecalis 413 harboring G2576U mutation in peptidyl transferase centre by broth microdilution method; procedure, shortened: as §1
Enterococcus faecalis [18] = test: Antimicrobial activity against linezolid-resistant Enterococcus faecalis 414 harboring G2576U mutation in peptidyl transferase centre by broth microdilution method; procedure, shortened: as §1
Staphylococcus aureus [19] = test: Antimicrobial activity against linezolid-resistant Staphylococcus aureus CM/05 3067 harboring chromosomal cfr gene by broth microdilution method; procedure, shortened: as §1
Staphylococcus hominis = test: Antimicrobial activity against linezolid-resistant Staphylococcus hominis by broth microdilution method; procedure, shortened: as §1
Staphylococcus aureus [20] = test: Antimicrobial activity against […] 29213 by broth microdilution method; procedure, shortened: as §1
Enterococcus faecalis [21] = test: Antimicrobial activity against linezolid-resistant Enterococcus faecalis 3128 harboring G2576U mutation in peptidyl transferase centre by broth microdilution method; procedure, shortened: as §1
Enterococcus faecalis [22] = test: Antimicrobial activity against linezolid-resistant Enterococcus faecalis 411 harboring G2576U mutation in peptidyl transferase centre by broth microdilution method; procedure, shortened: as §1
Enterococcus faecalis [23] = test: Antimicrobial activity against linezolid-resistant Enterococcus faecalis 1172 harboring G2576U mutation in peptidyl transferase centre by broth microdilution method; procedure, shortened: as §1
Enterococcus faecalis [24] = test: Antimicrobial activity against linezolid-resistant Enterococcus faecalis 3124 harboring G2576U mutation in peptidyl transferase centre by broth microdilution method; procedure, shortened: as §1
Enterococcus faecalis [25] = test: Antimicrobial activity against linezolid-resistant Enterococcus faecalis 412 harboring G2576U mutation in peptidyl transferase centre by broth microdilution method; procedure, shortened: as §1

Compound	MIC (Staphylococcus aureus [1])	MIC (Enterococcus faecium [2])	MIC (Staphylococcus aureus [3])	MIC (Staphylococcus aureus [4])	MIC (Staphylococcus aureus [5])	MIC50 (Enterococcus faecalis [6])	MIC90 (Enterococcus faecalis [6])	MIC (Staphylococcus aureus [7])	MIC (Staphylococcus aureus [8])	MIC (Staphylococcus aureus [9])	MIC (Staphylococcus aureus [10])	MIC (Staphylococcus aureus [12])	MIC (Staphylococcus aureus [15])	MIC (Enterococcus faecalis [17])	MIC (Enterococcus faecalis [18])	MIC (Staphylococcus aureus [19])	MIC (Staphylococcus aureus [20])	MIC (Enterococcus faecalis [22])	MIC (Enterococcus faecalis [23])	MIC (Enterococcus faecalis [25])	other results
CC(=O)NC[C@H]1CN(c2ccc(N3CCOCC3)c(F)c2)C(=O)O1 [LINEZOLID]	64 µg/mL (≈ 190 µM)	16 µg/mL (≈ 47.4 µM)	32 µg/mL (≈ 94.9 µM)	16 µg/mL (≈ 47.4 µM)	32 µg/mL (≈ 94.9 µM)	32 µg/mL (≈ 94.9 µM)	32 µg/mL (≈ 94.9 µM)	32 µg/mL (≈ 94.9 µM)	64 µg/mL (≈ 190 µM)	32 µg/mL (≈ 94.9 µM)	> 32 µg/mL	8 µg/mL (≈ 23.7 µM)	8 µg/mL (≈ 23.7 µM)	32 µg/mL (≈ 94.9 µM)	32 µg/mL (≈ 94.9 µM)	16 µg/mL (≈ 47.4 µM)	–	–	–	–	MIC (Mammaliicoccus sciuri): 16 µg/mL (≈ 47.4 µM); MIC50 (Staphylococcus aureus [11]): 2 µg/mL (≈ 5.93 µM); MIC90 (Staphylococcus aureus [11]): 16 µg/mL (≈ 47.4 µM); MIC50 [13]: 32 µg/mL (≈ 94.9 µM); MIC90 [13]: > 128 µg/mL; MIC (Staphylococcus aureus [14]): 64 µg/mL (≈ 190 µM); MIC50 (Enterococcus faecium [16]): 32 µg/mL (≈ 94.9 µM); MIC90 (Enterococcus faecium [16]): 64 µg/mL (≈ 190 µM); MIC (Staphylococcus hominis): 16 µg/mL (≈ 47.4 µM)
Cc1onc(-c2ccccc2)c1C(=O)N[C@@H]1C(=O)N2[C@@H]1SC(C)(C)[C@@H]2C(=O)O [OXACILLIN]	–	> 32 µg/mL	–	> 32 µg/mL	32 µg/mL (≈ 79.7 µM)	–	–	> 2 µg/mL	–	0.12 µg/mL (≈ 0.299 µM)	< 0.03 µg/mL	32 µg/mL (≈ 79.7 µM)	> 2 µg/mL	> 32 µg/mL	16 µg/mL (≈ 39.9 µM)	> 32 µg/mL	0.12 µg/mL (≈ 0.299 µM)	> 32 µg/mL	32 µg/mL (≈ 79.7 µM)	16 µg/mL (≈ 39.9 µM)	MIC (Enterococcus faecalis [21]): 2 µg/mL (≈ 4.98 µM); MIC (Enterococcus faecalis [24]): 8 µg/mL (≈ 19.9 µM)
CC1(C)S[C@@H]2[C@H](NC(=O)Cc3ccccc3)C(=O)N2[C@H]1C(=O)O [PENICILLIN G]	–	–	–	16 µg/mL (≈ 47.8 µM)	32 µg/mL (≈ 95.7 µM)	–	–	–	–	1 µg/mL (≈ 2.99 µM)	0.25 µg/mL (≈ 0.748 µM)	16 µg/mL (≈ 47.8 µM)	–	4 µg/mL (≈ 12 µM)	1 µg/mL (≈ 2.99 µM)	–	1 µg/mL (≈ 2.99 µM)	4 µg/mL (≈ 12 µM)	4 µg/mL (≈ 12 µM)	2 µg/mL (≈ 5.98 µM)	–
Cn1nnc(-c2ccc(-c3ccc(N4C[C@H](CO)OC4=O)cc3F)cn2)n1 [TEDIZOLID]	4 µg/mL (≈ 10.8 µM)	2 µg/mL (≈ 5.4 µM)	2 µg/mL (≈ 5.4 µM)	2 µg/mL (≈ 5.4 µM)	4 µg/mL (≈ 10.8 µM)	4 µg/mL (≈ 10.8 µM)	4 µg/mL (≈ 10.8 µM)	1 µg/mL (≈ 2.7 µM)	8 µg/mL (≈ 21.6 µM)	8 µg/mL (≈ 21.6 µM)	16 µg/mL (≈ 43.2 µM)	1 µg/mL (≈ 2.7 µM)	0.5 µg/mL (≈ 1.35 µM)	–	–	1 µg/mL (≈ 2.7 µM)	1 µg/mL (≈ 2.7 µM)	2 µg/mL (≈ 5.4 µM)	–	2 µg/mL (≈ 5.4 µM)	MIC (Mammaliicoccus sciuri): 2 µg/mL (≈ 5.4 µM); MIC50 (Staphylococcus aureus [11]): 0.25 µg/mL (≈ 0.675 µM); MIC90 (Staphylococcus aureus [11]): 2 µg/mL (≈ 5.4 µM); MIC50 [13]: 4 µg/mL (≈ 10.8 µM); MIC90 [13]: 8 µg/mL (≈ 21.6 µM); MIC (Staphylococcus aureus [14]): 4 µg/mL (≈ 10.8 µM); MIC50 (Enterococcus faecium [16]): 2 µg/mL (≈ 5.4 µM); MIC90 (Enterococcus faecium [16]): 4 µg/mL (≈ 10.8 µM); MIC (Staphylococcus hominis): 2 µg/mL (≈ 5.4 µM)
CN[C@H](CC(C)C)C(=O)N[C@H]1C(=O)N[C@@H](CC(N)=O)C(=O)N[C@H]2C(=O)N[C@H]3C(=O)N[C@H](C(=O)N[C@H](C(=O)O)c4cc(O)cc(O)c4-c4cc3ccc4O)[C@H](O)c3ccc(c(Cl)c3)Oc3cc2cc(c3O[C@@H]2O[C@H](CO)[C@@H](O)[C@H](O)[C@H]2O[C@H]2C[C@](C)(N)[C@H](O)[C@H](C)O2)Oc2ccc(cc2Cl)[C@H]1O [VANCOMYCIN]	–	> 32 µg/mL	–	–	–	–	–	–	–	–	–	–	–	1 µg/mL (≈ 0.69 µM)	32 µg/mL (≈ 22.1 µM)	–	–	1 µg/mL (≈ 0.69 µM)	> 32 µg/mL	1 µg/mL (≈ 0.69 µM)	MIC (Enterococcus faecalis [21]): > 32 µg/mL; MIC (Enterococcus faecalis [24]): > 32 µg/mL
